Screens as filed in PubChem BioAssay.
Shown are actives, neighbours in structure and some others; about 4.8% of the full set was active somewhere.
FLuc act counter = FLuc activators, initial screening, artefact control for FLuc-dependent activation tests, biochemical, ATPlite luminescence | activation factor at 10 µM | AID 1027, 2008 | Luciferin 4-monooxygenase (Photinus pyralis), P08659 | 200,000 tested, under 10 active | ATPlite luciferase biochemical, 10 min; 0 = ATP-free wells, 1 = DMSO control;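 active = luciferase activation factor, scaled between plate controls, of at least 2 with compound at 10 µM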
Target sequence (P08659 whole entry, looked up): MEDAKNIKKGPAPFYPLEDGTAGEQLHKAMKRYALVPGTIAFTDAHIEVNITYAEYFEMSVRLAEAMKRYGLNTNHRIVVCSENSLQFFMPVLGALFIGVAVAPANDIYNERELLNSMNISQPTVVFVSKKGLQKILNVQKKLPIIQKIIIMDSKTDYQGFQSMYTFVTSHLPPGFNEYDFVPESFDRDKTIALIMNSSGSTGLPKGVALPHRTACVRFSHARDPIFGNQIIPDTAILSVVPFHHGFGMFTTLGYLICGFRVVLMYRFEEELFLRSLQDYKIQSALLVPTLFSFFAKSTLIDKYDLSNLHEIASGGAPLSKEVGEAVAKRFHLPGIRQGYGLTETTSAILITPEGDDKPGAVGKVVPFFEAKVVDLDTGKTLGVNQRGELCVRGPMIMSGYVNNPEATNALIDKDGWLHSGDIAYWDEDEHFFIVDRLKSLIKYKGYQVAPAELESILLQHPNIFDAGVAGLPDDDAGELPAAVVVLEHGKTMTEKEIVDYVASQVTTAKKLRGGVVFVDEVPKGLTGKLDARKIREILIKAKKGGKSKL
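Assay system: Luciferase/luciferin detection reagent, cell-free biochemical luciferase assay / Also added: ATP substrate / Schedule: 10 min at ambient temperature / Measured by: luminescence measurement of luciferase light output / Benchmarks: low control with PBS replacing ATP, high control enzyme plus ATP without compound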
NF-kB expr up = activators of NF-kB expression in neurons, primary screen, cell-based, HTS. fold change at 12.5 µM. human neuronal cells, NF-kB reporter expression; stronger effect = higher value. 190,000 compounds, 1.6% hits. AID 1239, 2008; in the data active = fold change above about 3.3
APP 5'UTR act = activators of APP 5'UTR luciferase reporter, primary screen, SH-SY5Y cells | SH-SY5Y APP 5'UTR luciferase reporter, luminescence; zero percent = DMSO vehicle wells | activation, % at 2 µM | 190,000 compounds, 1% hits | AID 1276, 2008;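 active = activation above a set limit, based on mean plus 3 SD of controls, cut at about 140% in these data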
STAT1 activator = STAT1 signaling activators, primary screen, cell-based, HTS, luciferase reporter; NIH 3T3 STAT1-luciferase reporter, IFN-gamma, luminescence; 100% = IFN-gamma alone, no compound; activation (% of control), % at 5.5 µM; 200,000 compounds, 2.6% hits;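 active = activation above the screen-wide mean activation plus 3 SD, cut at about 130% in these data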
FLuc inhib CS = firefly luciferase enzyme inhibitors, primary screen, artefact control for luciferase-based inhibitor screens, biochemical, luminescence, ATPLite; 200,000 compounds, 1.5% hits; 10 min; inhibition, % at 10 µM; Luciferin 4-monooxygenase (Photinus pyralis), P08659;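 active = inhibition above about 50% when tested at 10 µM, limit read from the data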
APP transl inh = inhibitors of APP translation via 5'UTR reporter, primary screen, APP 5'UTR luciferase, SH-SY5Y cells; SH-SY5Y APP 5'UTR-luciferase reporter, luminescence; 190,000 compounds, 0.82% hits; inhibition, % at 2 µM; AID 1285, 2008;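 active = inhibition above a set limit, derived from the sample mean plus 3 SD, cut at about 45% in these data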
STAT1 activ conf = STAT1 signaling activators, confirmation, cell-based, HTS, luciferase reporter; shares compounds with STAT1 activator; NIH 3T3 STAT1-luciferase reporter, IFN-gamma potentiation, luminescence; 100% = IFN-gamma EC80 alone, no compound; activation (% of control), % at 5.7 µM; 1,200 compounds, 97% hits; AID 1262, 2008;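 active = activation above a set limit carried over from the earlier primary STAT1 screen, cut at about 140% in these data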
NFkB act STAT1ct = NF-kB reporter activators, TNF-alpha stimulated, counter-screen for STAT1 activator project, cell-based, HEK293T, luciferase luminescence; 100% = TNF-alpha with vehicle only; shares compounds with STAT1 activator; activation (% of control), % at 5.7 µM; 1,200 compounds, 43% hits; AID 1306, 2008;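 active = activation above the mean of solvent-only control wells plus 3 SD, set per campaign, cut at about 130% in these data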;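 note: TNF-alpha given at a submaximal dose yielding about 80% of full reporter signal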
STAT3 act STAT1c = STAT3 reporter activation by STAT1 hits, confirmation, counter-screen for STAT1 activator project, U3A cells, luciferase, luminescence; shares compounds with STAT1 activator; IL-6; cells lack STAT1; 100 = IL-6 alone, no compound effect; activation (% of control), % at 5.7 µM; 1,200 compounds, 46% hits;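 active = activation above the solvent-only control well mean plus 3 SD, set per plate batch, cut at about 110% in these data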;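 note: higher means more STAT3 reporter activation so hits are non-selective activators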
Hits are given with their value; i = inactive; nt = not tested or not shown.

SMILES | FLuc act counter | NF-kB expr up | APP 5'UTR act | STAT1 activator | FLuc inhib CS | APP transl inh | STAT1 activ conf | NFkB act STAT1ct | STAT3 act STAT1c
COc1ccc(/C(N)=N/OC(=O)c2cccc([N+](=O)[O-])c2)cc1 | i | i | i | i | i | i | nt | nt | nt
CCc1ccc(NC(=O)CCc2nc3ccccc3[nH]2)cc1 | i | i | i | i | i | i | nt | nt | nt
O=C(N/N=C/c1cn(-c2ccccc2)nc1-c1cc2ccccc2o1)c1c[nH]c2ccccc12 | i | nt | 187 | 187 | i | i | 199 | 135 | i
Nc1nc(N)nc(-c2ccc(Cl)cc2)n1 | i | i | i | i | i | i | nt | nt | nt
Cc1ccc(S(=O)(=O)Oc2ccc(/C=N/NC(=O)c3cccnc3)cc2)cc1 | i | i | i | i | i | i | nt | nt | nt
COC(=O)c1ccccc1OCCCN(C)C | i | i | i | i | i | i | nt | nt | nt
Cn1c(CNC(=O)c2ccc(F)cc2)nc2ccccc21 | i | i | i | i | i | i | nt | nt | nt
O=C(OCC(=O)N1CCOCC1)c1ccccc1Cc1ccccc1 | i | 5.54 | i | 158.3 | i | i | 197.9 | 139.5 | 136.8
N#C/C(=N\Nc1ccc(F)cc1)C(=N)N1CCCCC1 | i | 8.2 | 138 | 155 | 55 | i | 216 | i | 115
CCC(C)c1ccc(NC(=O)C2CCN(c3ncccn3)CC2)cc1 (stereo not given) | i | i | i | i | i | i | nt | nt | nt
Cc1ccc(OCCCN2C(=O)C(=O)c3cccc(C)c32)cc1 | i | i | i | i | i | i | nt | nt | nt
O=C(NNC(=O)c1ccccc1C(=O)O)c1ccc(O)cc1 | i | i | i | i | i | i | nt | nt | nt
COc1ccc2cc(C(N)=O)c(=Nc3ccccc3)oc2c1 | i | i | 137 | 152 | i | i | 142 | i | i
COc1ccc(/C(C)=N/Nc2ccc(C(=O)O)cc2)cc1OC | i | 6 | 158 | 157 | i | i | 190 | i | 119
O=C(CCl)Nc1ccc(N=Nc2ccccc2)cc1 | i | i | i | i | i | i | nt | nt | nt
COc1cc(C)c(NC(=S)NCCCN2CCOCC2)cc1OC | i | i | i | i | i | i | nt | nt | nt
CCCCCOc1ccccc1C(=O)NCCC(=O)O | i | i | i | i | i | i | nt | nt | nt
Cc1cc(C(=O)Nc2sc3c(c2C#N)CCCCC3)cs1 | i | 4.2 | 159 | 176 | i | i | 255 | 146 | 111
Nc1nn(-c2ccccc2)c(N)c1N=Nc1ccccc1F | i | 13.8 | 180.8 | 219.3 | i | i | 305.6 | i | i
CCOC(=O)c1c(C)[nH]c(N=Nc2ccc(C)cc2)c1C | i | 4.1 | 141 | 154 | i | i | 230 | 146 | i
Cn1ccsc1=NC(=O)c1ccc(Cl)cc1 | i | i | i | 155.9 | i | i | 166.3 | i | 118.4
O=C(NCCc1ccccc1)c1ccccc1NC(=O)C1CC=CCC1C(=O)O (stereo not given) | i | i | i | 152 | i | i | 133 | i | i
CC1(C(=O)OCc2cc(=O)n3cc(Br)ccc3n2)CC1(Cl)Cl (stereo not given) | i | i | i | 161 | i | i | 168 | i | i
O=C(O)c1ccc(N/N=C/C=C/c2ccccc2[N+](=O)[O-])cc1 | i | i | i | 163 | i | i | 177 | 139 | 129
S=C(NCCc1ccccc1)Nc1ccc(Cl)cc1 | i | i | i | i | i | i | nt | nt | nt
SMILES | FLuc act counter | NF-kB expr up | APP 5'UTR act | STAT1 activator | FLuc inhib CS | APP transl inh | STAT1 activ conf | NFkB act STAT1ct | STAT3 act STAT1c
O=c1oc2ccccc2cc1-c1nnc(NCc2ccco2)s1 | i | 5.4 | 147 | 154 | i | i | 188 | 139 | 112
O=C(Nc1ccc(CN2CCCCC2)cc1)Nc1ccccc1Cl | i | i | i | i | i | i | nt | nt | nt
Cc1ccc(NC(=O)CCn2nnc3ccccc32)c(C)c1 | i | i | i | i | i | i | nt | nt | nt
CCn1c2ccccc2c2cc(NC(=O)c3cccc(OC)c3)ccc21 | i | i | i | i | i | i | nt | nt | nt
O=C(N/N=C1\C2CN3CCN(C2)CC1(c1ccccc1)C3)c1ccc(F)cc1 | i | i | i | i | i | i | nt | nt | nt
Cc1ccccc1C(=O)NC(=S)N(C)CCc1ccccn1 | i | i | i | i | i | i | nt | nt | nt
COCCn1c(C)cc(C(=O)CSc2nc3ccccc3c(=O)n2Cc2ccco2)c1C | i | i | 181.0 | 152.1 | i | i | 235.7 | 149.0 | 127.2
CC(C)(C)c1ccc(/C=C/C(=O)N2CCCCC2)cc1 | i | 4.4 | i | 169 | i | i | 166 | 149 | 128
CCOc1ccccc1C(=O)Nc1cc(C(=O)NCC(C)C)ccc1Cl | i | i | i | i | i | i | nt | nt | nt
Cc1cc(C)cc(NC(=O)NC2CCN(CC(=O)Nc3c(C)cc(C)cc3C)CC2)c1 | nt | nt | i | i | nt | i | nt | nt | nt
NNC(=O)c1ccc2nc(-c3ccc(Br)cc3)cn2c1 | i | i | i | 162.1 | i | i | 207.6 | i | 115.1
COc1ccc(CCNC(=O)C(=O)NCc2ccccn2)cc1 | i | i | i | i | i | i | nt | nt | nt
Cc1cc(C)n(CC(O)COc2ccc(OCC(O)Cn3nc(C)cc3C)cc2)n1 (stereo not given) | nt | nt | i | i | nt | i | nt | nt | nt
COc1ccc2[nH]c(=O)c(CN(CCc3ccccc3)C(C)=O)cc2c1 | i | i | i | i | i | i | nt | nt | nt
CCOC(=O)c1cnc(SCCc2ccccc2)nc1N | i | 6.91 | 190.2 | 165.1 | i | i | 188.6 | i | 118.7
O=C(CSc1nc2ccccc2c(=O)n1NC(=O)c1ccccc1)c1ccccc1 | i | i | i | 150.7 | i | i | 159.1 | i | 124.9
CC(C)Oc1ccc2c(=O)c(-c3ccccc3)coc2c1 | i | 9.49 | 162.8 | 155.9 | 60.6 | i | 219.1 | i | i
O=C(CC1CCCCC1)Nc1nc2ccccc2s1 | i | i | i | 155 | i | i | 184 | 134 | 120
Cc1ccc(Nc2nc3ccccc3s2)cc1 | i | i | i | 192.2 | i | i | 258.7 | 137.0 | i
